# PubChem BioAssay AID651950 (The Scripps Research Institute Molecular Screening Center, 2012)
# A number with no mark means an inactive call. Activity calls are given as the source filed them. No rule for the calls is given here.
# Test: Hsp70 transcriptional activators, SAR follow-up, cell-based, HeLa, Hsp70 promoter luciferase, luminescence (AID 651950)
# Conditions: HeLa hsp70.1pr-luc reporter; at 99 µM (top of the series)
# Summary of the method: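 Read-out: % activation relative to DMSO and MG132 controls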
row,Compound,activation
1,O=C1/C(=C/c2ccncc2)CCC/C1=C\c1ccncc1,-1.1% (active)
2,COc1cc(C(=O)/C(=C/c2cccnc2)c2nc3ccccc3o2)cc(OC)c1OC,-1.5%
3,O=c1c([N+](=O)[O-])c(Cl)c2ccccc2n1Cc1ccccc1,-0.4%
4,O=C1NC(=O)N(c2cccc(Cl)c2)C(=O)/C1=C\C=C\c1ccccc1,-0.7% (active)
5,COc1cccc(N2C(=O)NC(=O)/C(=C/C=C/c3ccccc3[N+](=O)[O-])C2=O)c1,-1.6%
6,O=[N+]([O-])c1c(Nc2ccc(Cl)cc2)cc(Cl)c2nonc12,-0.9% (active)
7,O=C1NC(=O)N(c2cccc(Br)c2)C(=O)/C1=C/C=C/c1ccccc1,-0.8% (active)
